Inhibition data for one molecule are collected here from ChEMBL document CHEMBL1147809, “Tumor-cell-targeted methionine-enkephalin analogues containing unnatural amino acids: design, synthesis, and in vitro antitumor activity” (2006).

The first experiment concerns HeLa. The experiment is described as follows: Antiproliferative activity against human HeLa cell line at 1000 uM relative to control. The format is functional. An outline of the steps:
(§1)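 Cells from ATCC grown as monolayers in DMEM with 10% FBS, 2 mM glutamine, penicillin/streptomycin, 37 °C, 5% CO2. Seeded at 2 × 10^4 cells/mL, and after 24 h the medium was replaced with fresh medium containing compound (water/10% DMSO stock, PBS working dilutions 10^-3 to 10^-6 M). Exposure was 72 h, then MTT read-out. Growth % = (A_peptide − A_blank)/(A_control − A_blank) × 100, with inhibition taken relative to untreated cells. Values are means of three experiments run in triplicate.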
A word on the inhibition: it is the drop in the measured response relative to a control, in per cent. Lower therefore signals little suppression. Molecule `N[C@@H](Cc1ccc(O)cc1)C(=O)N[C@@H](C(=O)NCC(=O)O)C1C2CC3CC(C2)CC1C3` (some centres undefined) returned an inhibition at 1000 µM of 28.2%.

A further experiment relates to HBL. The experiment is described as follows: Antiproliferative activity against human HBL cell line at 10 uM relative to control. The experiment is classed as functional. An outline of the steps:
as §1
On to `N[C@@H](Cc1ccc(O)cc1)C(=O)N[C@@H](C(=O)NCC(=O)O)C1C2CC3CC(C2)CC1C3` (some centres undefined), for which the inhibition at 10 µM came out at 1.2%.

The test system of a further experiment is HBL. As to the kind of experiment: Antiproliferative activity against human HBL cell line at 100 uM relative to control. The format is functional. An outline of the steps:
as §1
For the molecule `N[C@@H](Cc1ccc(O)cc1)C(=O)N[C@@H](C(=O)NCC(=O)O)C1C2CC3CC(C2)CC1C3` (some centres undefined), 100 µM produced 3.3% inhibition.

For the next experiment, the system named is HBL. As to the kind of experiment: Antiproliferative activity against human HBL cell line at 1000 uM relative to control. The experiment is classed as functional. A digest of the protocol: as §1
Regarding `N[C@@H](Cc1ccc(O)cc1)C(=O)N[C@@H](C(=O)NCC(=O)O)C1C2CC3CC(C2)CC1C3` (some centres undefined), 1000 µM produced 19.4% inhibition.

For another experiment, the system named is HT-29. The experiment is described as follows: Antiproliferative activity against human HT29 cell line at 10 uM relative to control. The format is functional. A digest of the protocol: as §1
`N[C@@H](Cc1ccc(O)cc1)C(=O)N[C@@H](C(=O)NCC(=O)O)C1C2CC3CC(C2)CC1C3` (some centres undefined): the inhibition at 10 µM was 3.8%.

Another experiment relates to HT-29. As to the kind of experiment: Antiproliferative activity against human HT29 cell line at 100 uM relative to control. The experiment is classed as functional. A digest of the protocol: as §1
In the case of `N[C@@H](Cc1ccc(O)cc1)C(=O)N[C@@H](C(=O)NCC(=O)O)C1C2CC3CC(C2)CC1C3` (some centres undefined), the inhibition at 100 µM is 12.4%.

Another experiment concerns HT-29. The experiment is described as follows: Antiproliferative activity against human HT29 cell line at 1000 uM relative to control. The experiment is classed as functional. An outline of the steps:
as §1
In the case of `N[C@@H](Cc1ccc(O)cc1)C(=O)N[C@@H](C(=O)NCC(=O)O)C1C2CC3CC(C2)CC1C3` (some centres undefined), at 1000 µM the inhibition was 22.4%.

A further experiment relates to SW-620. The experiment is described as follows: Antiproliferative activity against human SW620 cell line at 10 uM relative to control. The experiment is classed as functional. A digest of the protocol:
as §1
With `N[C@@H](Cc1ccc(O)cc1)C(=O)N[C@@H](C(=O)NCC(=O)O)C1C2CC3CC(C2)CC1C3` (some centres undefined), the inhibition at 10 µM worked out at 13.5%.

Another experiment relates to SW-620. As to the kind of experiment: Antiproliferative activity against human SW620 cell line at 100 uM relative to control. The experiment is classed as functional. An outline of the steps: as §1
The molecule `N[C@@H](Cc1ccc(O)cc1)C(=O)N[C@@H](C(=O)NCC(=O)O)C1C2CC3CC(C2)CC1C3` (some centres undefined) yielded an inhibition at 100 µM of 13.5%.

The test system of another experiment is SW-620. The experiment is described as follows: Antiproliferative activity against human SW620 cell line at 1000 uM relative to control. The experiment is classed as functional. An outline of the steps:
as §1
The molecule `N[C@@H](Cc1ccc(O)cc1)C(=O)N[C@@H](C(=O)NCC(=O)O)C1C2CC3CC(C2)CC1C3` (some centres undefined) yielded an inhibition at 1000 µM of 25.3%.

In a further experiment the test system is Caco-2. The experiment is described as follows: Antiproliferative activity against human Caco-2 cell line at 10 uM relative to control. The format is functional. An outline of the steps:
as §1
Molecule `N[C@@H](Cc1ccc(O)cc1)C(=O)N[C@@H](C(=O)NCC(=O)O)C1C2CC3CC(C2)CC1C3` (some centres undefined) displayed an inhibition at 10 µM of 6.9%.

For a further experiment, the system named is Caco-2. As to the kind of experiment: Antiproliferative activity against human Caco-2 cell line at 100 uM relative to control. The experiment is classed as functional. A digest of the protocol: as §1
In turn, `N[C@@H](Cc1ccc(O)cc1)C(=O)N[C@@H](C(=O)NCC(=O)O)C1C2CC3CC(C2)CC1C3` (some centres undefined) showed an inhibition at 100 µM of 8.1%.

The subject of another experiment is Caco-2. The experiment is described as follows: Antiproliferative activity against human Caco-2 cell line at 1000 uM relative to control. The experiment is classed as functional. An outline of the steps:
as §1
With `N[C@@H](Cc1ccc(O)cc1)C(=O)N[C@@H](C(=O)NCC(=O)O)C1C2CC3CC(C2)CC1C3` (some centres undefined), at 1000 µM the inhibition was 8.6%.

Another experiment relates to MCF7. The experiment is described as follows: Antiproliferative activity against human MCF7 cell line at 1000 uM relative to control. The format is functional. A digest of the protocol: as §1
`N[C@@H](Cc1ccc(O)cc1)C(=O)N[C@@H](C(=O)NCC(=O)O)C1C2CC3CC(C2)CC1C3` (some centres undefined) had an inhibition at 1000 µM of 15.6%.

The test system of another experiment is HEp-2. As to the kind of experiment: Antiproliferative activity against human HEp2 cell line at 10 uM relative to control. The experiment is classed as functional. An outline of the steps:
as §1
Take `N[C@@H](Cc1ccc(O)cc1)C(=O)N[C@@H](C(=O)NCC(=O)O)C1C2CC3CC(C2)CC1C3` (some centres undefined): 10 µM produced 4.9% inhibition.

A further experiment deals with HEp-2. As to the kind of experiment: Antiproliferative activity against human HEp2 cell line at 100 uM relative to control. The experiment is classed as functional. An outline of the steps:
as §1
`N[C@@H](Cc1ccc(O)cc1)C(=O)N[C@@H](C(=O)NCC(=O)O)C1C2CC3CC(C2)CC1C3` (some centres undefined): 100 µM produced 12.6% inhibition.

In the next experiment the test system is HEp-2. The experiment is described as follows: Antiproliferative activity against human HEp2 cell line at 1000 uM relative to control. The experiment is classed as functional. A digest of the protocol:
as §1
The molecule `N[C@@H](Cc1ccc(O)cc1)C(=O)N[C@@H](C(=O)NCC(=O)O)C1C2CC3CC(C2)CC1C3` (some centres undefined) had an inhibition at 1000 µM of 26.4%.

The test system of the next experiment is HeLa. The experiment is described as follows: Antiproliferative activity against human HeLa cell line at 10 uM relative to control. The experiment is classed as functional. An outline of the steps: as §1
In the case of `N[C@@H](Cc1ccc(O)cc1)C(=O)N[C@@H](C(=O)NCC(=O)O)C1C2CC3CC(C2)CC1C3` (some centres undefined), at 10 µM the inhibition was 11.7%.

For a further experiment, the system named is HeLa. The experiment is described as follows: Antiproliferative activity against human HeLa cell line at 100 uM relative to control. The format is functional. An outline of the steps:
as §1
With `N[C@@H](Cc1ccc(O)cc1)C(=O)N[C@@H](C(=O)NCC(=O)O)C1C2CC3CC(C2)CC1C3` (some centres undefined), the inhibition at 100 µM stood at 11.6%.

The subject of the next experiment is SW-620. As to the kind of experiment: Antiproliferative activity against human SW620 cell line at 1 uM relative to control. The experiment is classed as functional. An outline of the steps:
as §1
In turn, `N[C@@H](Cc1ccc(O)cc1)C(=O)N[C@@H](C(=O)NCC(=O)O)C1C2CC3CC(C2)CC1C3` (some centres undefined) displayed an inhibition at 1 µM of 17%.

A further experiment deals with Caco-2. As to the kind of experiment: Antiproliferative activity against human Caco-2 cell line at 1 uM relative to control. The experiment is classed as functional. A digest of the protocol: as §1
On to `N[C@@H](Cc1ccc(O)cc1)C(=O)N[C@@H](C(=O)NCC(=O)O)C1C2CC3CC(C2)CC1C3` (some centres undefined), for which 1 µM produced 8.1% inhibition.

Another experiment concerns HEp-2. As to the kind of experiment: Antiproliferative activity against human HEp2 cell line at 1 uM relative to control. The format is functional. An outline of the steps: as §1
In the case of `N[C@@H](Cc1ccc(O)cc1)C(=O)N[C@@H](C(=O)NCC(=O)O)C1C2CC3CC(C2)CC1C3` (some centres undefined), the inhibition at 1 µM turned out to be 4.6%.

The subject of the next experiment is HeLa. The experiment is described as follows: Antiproliferative activity against human HeLa cell line at 1 uM relative to control. The experiment is classed as functional. An outline of the steps:
as §1
The molecule `N[C@@H](Cc1ccc(O)cc1)C(=O)N[C@@H](C(=O)NCC(=O)O)C1C2CC3CC(C2)CC1C3` (some centres undefined) came in with an inhibition at 1 µM of 11%.

The test system of the next experiment is HT-29. The experiment is described as follows: Antiproliferative activity against human HT29 cell line at 1 uM relative to control. The experiment is classed as functional. An outline of the steps: as §1
Turning to `N[C@@H](Cc1ccc(O)cc1)C(=O)N[C@@H](C(=O)NCC(=O)O)C1C2CC3CC(C2)CC1C3` (some centres undefined), the inhibition at 1 µM came to 7.6%.
